# From ChEMBL document CHEMBL1629624, “In vitro and in vivo studies to characterize the clearance mechanism and potential cytochrome P450 interactions of anidulafungin” (Antimicrob Agents Chemother, 2009)
# What was measured:
# Type in all cases: ADME, organism-based
# Plasma [1] = experiment: Tmax in Sprague-Dawley rat plasma at 5 mg/kg, iv by liquid scintillation counting; parameters: dose 5 mg/kg, route intravenous; settings: in vivo
# How it was run: (§1)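 Male Sprague-Dawley rats, single i.v. bolus of [14C]drug. Blood by cardiac puncture from three noncannulated rats killed at each time from 0.25 to 168 h; plasma separated from an aliquot. Radioactivity by liquid scintillation counting. Parameters come from a composite profile of mean values, taking 1 g as equal to 1 ml.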
# [2] = Volume of distribution at steady state in human whole blood at 100 uCi, iv by liquid scintillation counting; settings: in vivo
# How it was run: (§2)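 Healthy adult men (n = 9), single i.v. infusion of [14C]drug over 100 min at 1 mg/min. 100 mg/100 μCi was planned; the mean actually given was 88.3 mg and 95 μCi. Heparinized samples drawn from 0 h through day 10 and at follow-up. Total radioactivity in plasma or whole blood counted by liquid scintillation and expressed as mg equivalents. Noncompartmental analysis, given as mean (%CV).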
# Plasma [3] = experiment: Cmax in human plasma at 100 uCi, iv by liquid scintillation counting; parameters: route intravenous; settings: in vivo
# How it was run: (§3)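 Nine healthy men, single i.v. infusion of [14C]drug (planned 100 mg/100 μCi, mean delivered 95 μCi) over 100 min. Heparinized blood sampled from 0 to 18 h, then daily through day 10, plus follow-up. Total radioactivity in plasma and whole blood by liquid scintillation counting, reported as mg equivalents. Noncompartmental analysis; values are means (%CV).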
# [4] = Drug level in human assessed as radioactive drug recovery in urine at 100 uCi, iv after 216 hrs by liquid scintillation counting; settings: in vivo
# How it was run: (§4)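 Nine healthy men given a single i.v. infusion of [14C]drug. Urine collected predose, at 0-2, 2-4, 4-8 and 8-24 h, then every 24 h to day 10. Feces collected predose and every 24 h to day 10. Radioactivity measured by liquid scintillation counting and totalled as cumulative percent of dose through 216 h.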
# [5] = Drug level in noncannulated Sprague-Dawley rat assessed as radioactive drug recovery in feces at 5 mg/kg, iv after 168 hrs by liquid scintillation counting; parameters: dose 5 mg/kg, route intravenous; settings: in vivo
# How it was run: (§5)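 Male Sprague-Dawley rats, single i.v. bolus of [14C]drug. Five bile duct-cannulated rats: bile collected at 0-4, 4-8 and 8-24 h, then every 24 h to 168 h. Three noncannulated rats were killed at 168 h. Urine and feces collected over set intervals; carcass and cage washings taken at sacrifice. Liquid scintillation counting, expressed as percent of dose.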
# Plasma [6] = experiment: Clearance in human plasma at 100 uCi, iv by liquid scintillation counting; settings: in vivo; how it was run: as §3
# Plasma [7] = experiment: Volume of distribution at steady state in Sprague-Dawley rat plasma at 5 mg/kg, iv by liquid scintillation counting; parameters: dose 5 mg/kg, route intravenous; settings: in vivo; how it was run: as §1
# Plasma [8] = experiment: Half life in Sprague-Dawley rat plasma at 5 mg/kg, iv by liquid scintillation counting; parameters: dose 5 mg/kg, route intravenous; settings: in vivo; how it was run: as §1
# [9] = Cmax in human whole blood at 100 uCi, iv by liquid scintillation counting; parameters: route intravenous; settings: in vivo; how it was run: as §3
# [10] = Drug level in bile-duct cannulated Sprague-Dawley rat assessed as radioactive drug recovery in bile at 5 mg/kg, iv after 168 hrs by liquid scintillation counting; parameters: dose 5 mg/kg, route intravenous; settings: in vivo; how it was run: as §5
# [11] = Half life in human whole blood at 100 uCi, iv by liquid scintillation counting; how it was run: as §3
# [12] = Drug level in human assessed as radioactive drug recovery in feces at 100 uCi, iv within 216 hrs by liquid scintillation counting; settings: in vivo; how it was run: as §4
# [13] = Tmax in Sprague-Dawley rat whole blood at 5 mg/kg, iv by liquid scintillation counting; parameters: dose 5 mg/kg, route intravenous; settings: in vivo; how it was run: as §1
# Plasma [14] = experiment: Half life in human plasma at 100 uCi, iv by liquid scintillation counting; how it was run: as §3
# [15] = Drug level in human assessed as radioactive drug recovery in feces at 100 uCi, iv after 216 hrs by liquid scintillation counting; settings: in vivo; how it was run: as §4
# [16] = Tmax in human whole blood at 100 uCi, iv by liquid scintillation counting; settings: in vivo; how it was run: as §3
# Plasma [17] = experiment: Cmax in Sprague-Dawley rat plasma at 5 mg/kg, iv by liquid scintillation counting; parameters: dose 5 mg/kg, route intravenous; settings: in vivo; how it was run: as §1
# Plasma [18] = experiment: Volume of distribution at steady state in human plasma at 100 uCi, iv by liquid scintillation counting; settings: in vivo; how it was run: as §2
# [19] = Volume of distribution at steady state in Sprague-Dawley rat whole blood at 5 mg/kg, iv by liquid scintillation counting; parameters: dose 5 mg/kg, route intravenous; settings: in vivo
# How it was run: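 Male Sprague-Dawley rats, single i.v. bolus of [14C]drug, 5 mg/kg. Blood by cardiac puncture from three non-cannulated rats killed at each time from 0.25 to 168 h. Radioactivity counted by liquid scintillation. Noncompartmental parameters taken from a composite profile of mean values per time point, assuming 1 g blood equals 1 ml.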
# [20] = Half life in Sprague-Dawley rat whole blood at 5 mg/kg, iv by liquid scintillation counting; parameters: dose 5 mg/kg, route intravenous; settings: in vivo; how it was run: as §1
# [21] = Mean residence time in human whole blood at 100 uCi, iv by liquid scintillation counting; settings: in vivo; how it was run: as §3
# [22] = Drug level in noncannulated Sprague-Dawley rat assessed as radioactive drug recovery in carcass at 5 mg/kg, iv after 168 hrs by liquid scintillation counting; parameters: dose 5 mg/kg, route intravenous; settings: in vivo; how it was run: as §5
# [23] = Drug level in bile-duct cannulated Sprague-Dawley rat assessed as radioactive drug recovery in feces at 5 mg/kg, iv after 168 hrs by liquid scintillation counting; parameters: dose 5 mg/kg, route intravenous; settings: in vivo; how it was run: as §5
# [24] = Drug level in bile-duct cannulated Sprague-Dawley rat assessed as radioactive drug recovery in carcass at 5 mg/kg, iv after 168 hrs by liquid scintillation counting; parameters: dose 5 mg/kg, route intravenous; settings: in vivo; how it was run: as §5
# Plasma [25] = experiment: Mean residence time in human plasma at 100 uCi, iv by liquid scintillation counting; settings: in vivo; how it was run: as §3
# [26] = Clearance in human whole blood at 100 uCi, iv by liquid scintillation counting; settings: in vivo; how it was run: as §3
# Plasma [27] = experiment: Tmax in human plasma at 100 uCi, iv by liquid scintillation counting; settings: in vivo; how it was run: as §3
# [28] = Cmax in Sprague-Dawley rat whole blood at 5 mg/kg, iv by liquid scintillation counting; parameters: dose 5 mg/kg, route intravenous; settings: in vivo; how it was run: as §1
smiles,measurement,setting,value
CCCCCOc1ccc(-c2ccc(-c3ccc([14C](=O)N[C@H]4C[C@@H](O)[C@@H](O)NC(=O)[C@@H]5[C@@H](O)[C@@H](C)CN5C(=O)[C@H]([C@H](C)O)NC(=O)[C@H]([C@H](O)[C@@H](O)c5ccc(O)cc5)NC(=O)[C@@H]5C[C@@H](O)CN5C(=O)[C@H]([C@H](C)O)NC4=O)cc3)cc2)cc1 [[14C]-ANIDULAFUNGIN],Tmax,Plasma [1],0.25 h
same,Vdss,[2],61.6 L
same,Cmax,Plasma [3],3020 ng/mL
same,Drug uptake,[4],0.56%
same,Drug uptake,[5],77.1%
same,CL,Plasma [6],0.356 L/h
same,Vdss,Plasma [7],1.056 L/kg
same,t1/2,Plasma [8],52.9 h
same,Cmax,[9],3380 ng/mL
same,Drug uptake,[10],33.9%
same,t1/2,[11],139 h
same,Drug uptake,[12],10%
same,Tmax,[13],0.25 h
same,t1/2,Plasma [14],119 h
same,Drug uptake,[15],29.5%
same,Tmax,[16],1.75 h
same,Cmax,Plasma [17],6.84 ugequiv/ml
same,Vdss,Plasma [18],57.6 L
same,Vdss,[19],0.696 L/kg
same,t1/2,[20],52.1 h
same,MRT,[21],174 h
same,Drug uptake,[22],23.1%
same,Drug uptake,[23],17.1%
same,Drug uptake,[24],40.4%
same,MRT,Plasma [25],162 h
same,CL,[26],0.356 L/h
same,Tmax,Plasma [27],1.78 h
same,Cmax,[28],11.5 ugequiv/ml
